# Bioassay records: PubChem BioAssay, Johns Hopkins Ion Channel Center
# Shown are actives, neighbours in structure and some others; about 3.5% of the full set was active somewhere.
# MrgX1 ag: agonists of human MrgX1 receptor | Q96LB2 | MrgX1-HEK293 cells, Fluo-4 calcium fluorescence, agonist mode; stronger effect = higher value | B-score at 10 µM | hit rate 0.44% among 310,000 | AID 588627;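 active = calcium response B-score plate-corrected fluorescence ratio at least 3 library SD, with starting fluorescence B-score inside 5 SD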
# Target sequence (Q96LB2 whole entry, looked up): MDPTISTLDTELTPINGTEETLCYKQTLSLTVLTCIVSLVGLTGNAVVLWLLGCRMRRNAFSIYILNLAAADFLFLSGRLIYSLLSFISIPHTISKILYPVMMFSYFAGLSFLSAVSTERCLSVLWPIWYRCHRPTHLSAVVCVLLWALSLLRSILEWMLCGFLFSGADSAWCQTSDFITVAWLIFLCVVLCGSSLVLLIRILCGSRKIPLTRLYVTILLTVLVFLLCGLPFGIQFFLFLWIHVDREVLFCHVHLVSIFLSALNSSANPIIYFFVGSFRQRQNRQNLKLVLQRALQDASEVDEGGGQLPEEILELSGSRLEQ
#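 System – MrgX1-expressing HEK293 cells · Incubation – cells plated overnight, dye loaded 0.5 h 37 °C, 0.5 h room temperature · Technique – kinetic Fluo-4 NW fluorescence of intracellular calcium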
# MrgX1 antag: antagonists of human MrgX1 receptor. MRGX1-HEK293 calcium flux, Fluo-4, BAM8-22 antagonism; stronger effect = lower value. B-score at 10 µM. Q96LB2. hit rate 1.3% among 310,000;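 active = calcium-response B-score plate-corrected more than 3 library SD below zero, starting fluorescence within 5 deviations, no agonist response on first addition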;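 note: peak minus trough fluorescence over baseline after final BAM8-22 challenge near maximal dose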
# RGS4 block: inhibitors of human RGS4; P49798; HEK293 M3R/RGS4 inducible, Fluo-4 calcium flux; stronger effect = higher value; triggered by carbachol at its EC20; B-score at 10 µM; hit rate 0.45% among 310,000;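 active = B-score, a plate-corrected calcium signal, over three deviations above library mean, with baseline fluorescence within five deviations of library mean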;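 note: RGS4 expression induced by doxycycline in cells with stable M3 receptor; B-score is computed from the integrated fluorescence ratio over baseline after carbachol; higher B-score means a larger calcium signal and so more RGS4 inhibition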
# Target sequence (P49798 whole entry, looked up): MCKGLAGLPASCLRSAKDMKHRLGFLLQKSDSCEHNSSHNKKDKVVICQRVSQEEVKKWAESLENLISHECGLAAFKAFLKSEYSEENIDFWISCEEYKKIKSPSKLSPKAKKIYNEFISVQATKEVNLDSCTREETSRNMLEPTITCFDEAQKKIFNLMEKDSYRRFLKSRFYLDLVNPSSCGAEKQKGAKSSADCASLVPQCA
# MrgX1 allo act: human MrgX1 positive allosteric modulation, primary screen. Q96LB2. MrgX1-HEK293, Fluo-4 calcium flux, FDSS; stronger effect = higher value. B-score at 10 µM. hit rate 0.63% among 310,000. AID 588675;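 active = plate-corrected calcium response at least 3 library SD above typical, normal starting fluorescence, not activating the receptor alone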;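 note: compound read alongside a low EC10 to EC30 dose of BAM8-22 agonist; peak minus trough fluorescence over baseline measured at the second addition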
# RGS4 pot: potentiators or activators of RGS4. HEK293 M3R/inducible RGS4, carbachol calcium flux Fluo4; stronger effect = lower value. B-score at 10 µM. hit rate 0.92% among 310,000;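 active = B-score of the integrated calcium signal more than 4 SD below the library mean, with starting fluorescence not abnormally high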;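 note: negative B-score means reduced calcium response which marks RGS4 activation or potentiation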
#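 test system = M3R-expressing HEK293 line, RGS4 induced by doxycycline | probe or stimulus = carbachol at ECmax as muscarinic agonist stimulus | timing = dye loading 30 min 37 °C, buffer rest 30 min RT | signal = calcium dye Fluo4 fluorescence | evaluation = B score from integrated fluorescence ratio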
# * marks the source's active call; other numbers are inactive results; i = inactive; . = no result given.
SMILES,MrgX1 ag,MrgX1 antag,RGS4 block,MrgX1 allo act,RGS4 pot
CCOC(=O)COc1cc([N+](=O)[O-])cc2cccnc12,i,i,i,i,i
CCOC(=O)c1c(NC(=O)CC2SC(N)=NC2=O)sc2c1CCC(C)C2 (stereo not drawn),i,i,i,i,i
COc1ccc2nc(NC(=O)c3ccc([N+](=O)[O-])o3)sc2c1,i,i,i,12*,i
Cc1ccc(-c2c[n+](CC(=O)N3c4ccccc4Sc4ccccc43)c3n2CCC3)cc1,i,i,i,i,-8.9*
CCc1nc(C)ccc1OCC(=O)N1CCc2c([nH]c3ccccc23)C1c1ccccn1 (stereo not drawn),i,i,i,i,i
COc1cccc(CNc2nc(-c3cccnc3)nc3ccccc23)c1,i,i,i,i,i
CCCC1=NN2C(=N)/C(=C\c3ccc(SCc4ccco4)o3)C(=O)N=C2S1,31*,i,i,i,i
CCOC(=O)N1CCC(=NNc2ccc(S(N)(=O)=O)cc2[N+](=O)[O-])CC1,i,i,i,i,i
COc1ccc(-c2nn(-c3ccccc3)cc2/C=N/N=C(N)N)cc1OC,44*,i,i,i,i
O=C(O)CCc1ccc(-c2ccc(Cl)cc2)o1,i,i,i,i,i
COc1ccccc1N(CC(=O)NCCSCc1cccc(C)c1)S(=O)(=O)c1ccccc1,i,i,i,i,-8.6*
N#Cc1nc(COc2ccc(Cl)cc2)oc1N1CCN(Cc2ccccc2)CC1,i,i,i,i,-7*
Cc1cc(=O)[nH]c(SCC(=O)Nc2ccc(F)cc2)c1C#N,i,i,i,i,i
CC1C=CCC2C(=O)N(c3cccc(C(=O)Nc4ccc(F)cc4)c3)C(=O)C12 (stereo not drawn),i,i,i,i,i
CCN(CC)c1ccc(NC(=O)COc2ccc(N(C)S(=O)(=O)c3cccs3)cc2)cc1,i,i,i,7.9*,i
O=C(c1ccco1)N1CCN(c2ncnc3sc4c(c23)CCC4)CC1,i,i,i,i,-7.2*
O=C(NCc1ccco1)C1CCCN1C(=O)Nc1ccccc1 (stereo not drawn),i,i,i,i,i
Cc1nn(C)c(C)c1NC(=O)CSc1nc(C2CC2)nc2c1cnn2-c1ccccc1,i,i,i,i,i
COc1cc(C2NCCc3c2[nH]c2ccccc32)ccc1OC(C)C (stereo not drawn),i,i,i,i,i
COc1ccc(S(=O)(=O)Nc2cccc(S(=O)(=O)N3CCCC3)c2)cc1OC,i,i,i,i,i
O=C(O)CSCC(=O)NCc1ccccc1,i,i,i,i,i
O=C(COc1ccc(Cl)cc1)NCc1ccncc1,i,i,i,i,i
N#CC1=C(N)Oc2cc(N)ccc2C1c1ccc(F)cc1F (stereo not drawn),i,i,i,i,i
CCN(CC)c1ccc(C=C2C(=O)OC3(CCCCC3)OC2=O)cc1,33*,i,i,i,i
N#Cc1cc2c(=O)n3ccccc3nc2n(-c2ccccc2Cl)c1=O,i,i,i,i,i
SMILES,MrgX1 ag,MrgX1 antag,RGS4 block,MrgX1 allo act,RGS4 pot
Cc1[nH]c2ccccc2c1/C=N/Nc1ccc([N+](=O)[O-])cc1,i,-4.9*,i,i,i
Nc1nc(-c2ccccc2)c(-c2ccccc2)n1N,i,i,i,9.3*,i
COCC(=O)NC1CCN(C(=O)Nc2ccc(Br)cc2)CC1,i,i,i,i,i
CC(=O)c1cc(-c2ccccc2)n(CCC(=O)NC(C)(C)C)c1C,i,i,i,i,i
O=C(OCc1ccc(F)cc1)c1ccc2c(c1)-c1ccccc1C2=O,i,i,i,i,i
C(C#CCCCCCCCCC[n+]1ccccc1)#CCCCCCCCCC[n+]1ccccc1,i,i,i,i,-12*
CC(=O)NC1=NC(=O)/C(=C/c2cc(C)n(-c3ccc(NC(C)=O)cc3)c2C)S1,i,-4.5*,i,i,i
Nn1c(SCC(=O)Nc2nccs2)nnc1-c1ccccn1,i,i,i,i,i
CCOc1cc(C(=O)N/N=C\c2cn(CC)nc2C)cc(OCC)c1OCC,i,i,i,i,i
O=C1NC(NS(=O)(=O)c2ccccc2)(C(F)(F)F)C(=O)N1c1cccc(Cl)c1 (stereo not drawn),i,i,i,i,i
CN1CCc2c(sc3c2C(=O)NC(c2ccco2)N3)C1 (stereo not drawn),27*,i,i,i,i
O=c1ccc2cc3c([nH]c4ccc(Br)cc43)oc-2c1O,i,i,i,11*,i
COc1cc(/C=C2\SC(=S)N(CCC(=O)Nc3cccc(O)c3)C2=O)cc(OC)c1OC,i,-4.6*,i,i,-8.1*
Cc1nc2c3cc(Cl)ccc3n(CCN3CCCCC3)c2s1,i,i,i,11*,i
Cc1onc(-c2ccccc2Cl)c1C(=O)N1CCc2ccccc2C1,i,i,i,i,-7.3*
CC(=O)Nc1ccc(CN2CCN(CCc3ccccc3)C(CCO)C2)cc1 (stereo not drawn),i,i,i,i,i
O=C(Nc1ccc(-c2cn3c(n2)SCC3)cc1)c1ccc2ccccc2n1,i,i,i,i,-7.4*
O=C(c1ccccc1NS(=O)(=O)c1cccc([N+](=O)[O-])c1)N1CCCC1,i,i,i,i,i
N#CC1=C(N)Oc2cc(Nc3ccccc3)ccc2C1c1ccncc1 (stereo not drawn),i,i,i,i,i
CCn1cc(Cl)c(C(=O)N2N=C(c3ccc4ccccc4c3)CC2c2ccccc2O)n1 (stereo not drawn),i,i,i,i,i
Cc1cc(C)n(CC(O)Cn2c3ccccc3c3ccccc32)n1 (stereo not drawn),i,i,i,i,i
Nc1nc2c(s1)CCc1c-2cnn1-c1ccccc1,33*,i,i,i,i
C=CCn1c(=O)/c(=C/c2ccc(O)cc2)s/c1=C(/C#N)c1nnc2n1CCCCC2,36*,i,.,i,.
